Assay results from ChEMBL document CHEMBL5042480, “3CL Protease Inhibitors with an Electrophilic Arylketone Moiety as Anti-SARS-CoV-2 Agents” (J Med Chem, 2022).
The source made the active and inactive calls. The rule behind the calls is not given here. Where a SMILES comes first, the peptide text is derived from it. The star is where a group is joined. Cbz = O=C(OCc1ccccc1)*; CF3 = FC(F)(F)*

Key:
[1] = system: SARS-CoV-2; assay: Antiviral activity against SARS coronavirus 2 infected in African green monkey Vero cells assessed as blockade of viral proliferation at 25 uM incubated for 48 hrs by cytopathic effect assay; type: functional, organism-based; settings: Severe acute respiratory syndrome coronavirus 2
[2] = Inhibition of recombinant C-terminal His-tagged SARS coronavirus 2 3CL protease using Boc-Abu-Tle-Leu-Gln-AMC as substrate incubated for 5 mins by Cheng-Prusoff equation analysis; parameters: species or system Severe acute respiratory syndrome coronavirus 2
Summary of the method: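 His-tagged 3CLpro (8 ng/μL final) was assayed in 50 mM MOPS pH 7.2 with 10 mM NaCl, 1 mM EDTA and 0.01% Triton X-100. Substrate was 50 μM final (about Km) and DMSO 4% final. Inhibitor and substrate were preincubated 5 min at 37 °C, then enzyme was added and fluorescence (ex 360/em 460 nm) read for 10 min. At least 11 concentrations were tested; IC50 came from nonlinear regression and Ki from Cheng–Prusoff. n = 3.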

[3] = Inhibition of recombinant C-terminal His-tagged SARS coronavirus 1 3CL protease using Boc-Abu-Tle-Leu-Gln-AMC as substrate incubated for 5 mins by Cheng-Prusoff equation analysis; parameters: species or system Severe acute respiratory syndrome-related coronavirus

**Q.** What does the source list for `CC(C)C[C@H](NC(=O)c1nc2ccccc2[nH]1)C(=O)N[C@@H](C[C@@H]1CCNC1=O)C(=O)c1nc2ccccc2s1`?
**A.** Activity [1]: Active; Ki [2]: 32.1 nM

**Q.** For `CC(C)C[C@H](NC(=O)[C@@H](NC(=O)[C@H](C)NC(=O)OCc1ccccc1)C(C)C)C(=O)N[C@@H](CCC(N)=O)C(=O)C(F)(F)F` (Cbz-AVLQ-CF3), which Ki [3] is on record?
**A.** 135 µM
